Source: ChEMBL document CHEMBL5385966, “Synthesis and biological evaluation of new naphthalimide-thiourea derivatives as potent antimicrobial agents active against multidrug-resistant Staphylococcus aureus and Mycobacterium tuberculosis” (RSC Med Chem, 2024)
≈ marks a conversion by molar mass, not a printed value. Calls of active or inactive are those of the source. The rule behind the calls is not given here.

Tests used:
[1] = test system: Mycobacterium tuberculosis; assay: Antimycobacterial activity against Mycobacterium tuberculosis H37Rv ATCC 27294 assessed as bacterial growth inhibition incubated for 7 days by resazurin dye based broth microdilution method; assay type: functional; settings: H37Rv ATCC 27294, 168 h, time 7 day
Summary of the method: (§1)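 Broth microdilution in Middlebrook 7H9 with 10% ADC-Tween-80 (0.2% glycerol, 0.05% Tween-80), inoculum ~10⁶ cfu/mL. Compounds came from 10 mg/mL DMSO stocks and were tested as two-fold serial dilutions at 37 °C, 7 days for M. tuberculosis H37Rv and 72 h for NTM. Growth was read visually with PrestoBlue resazurin dye; MIC was the lowest concentration preventing growth. Triplicate determinations, each in duplicate.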

Acinetobacter baumannii = assay: Antibacterial activity against Acinetobacter baumannii BAA 1605 assessed as bacterial growth inhibition incubated for 16 to 18 hrs by CLSI based antibiotic susceptibility testing method; assay type: functional, organism-based; settings: time 16-18 hrs
Summary of the method: (§2)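 Broth microdilution in cation-adjusted Mueller-Hinton broth. Compounds were tested at […], with levofloxacin as reference and medium-only controls. Plates were incubated at 37 °C for 16-18 h. MIC was the lowest concentration with no visible growth; three independent determinations, each in duplicate.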

Staphylococcus aureus = assay: Antibacterial activity against Staphylococcus aureus ATCC 29213 assessed as bacterial growth inhibition incubated for 16 to 18 hrs by CLSI based antibiotic susceptibility testing method; assay type: functional; settings: time 16-18 hrs; summary of the method: as §2
Pseudomonas aeruginosa = assay: Antibacterial activity against Pseudomonas aeruginosa ATCC 27853 assessed as bacterial growth inhibition incubated for 16 to 18 hrs by CLSI based antibiotic susceptibility testing method; assay type: functional, organism-based; settings: time 16-18 hrs; summary of the method: as §2
Escherichia coli = assay: Antibacterial activity against Escherichia coli ATCC 25922 assessed as bacterial growth inhibition incubated for 16 to 18 hrs by CLSI based antibiotic susceptibility testing method; assay type: functional, organism-based; settings: time 16-18 hrs; summary of the method: as §2
[2] = test system: Mycolicibacterium fortuitum; assay: Antimycobacterial activity against Mycobacterium fortuitum ATCC 6841 assessed as bacterial growth inhibition incubated for 72 hrs by resazurin dye based broth microdilution method; assay type: functional, organism-based; summary of the method: as §1
Klebsiella pneumoniae = assay: Antibacterial activity against Klebsiella pneumoniae BAA 1705 assessed as bacterial growth inhibition incubated for 16 to 18 hrs by CLSI based antibiotic susceptibility testing method; assay type: functional, organism-based; settings: time 16-18 hrs; summary of the method: as §2
[3] = test system: Mycobacteroides abscessus; assay: Antimycobacterial activity against Mycobacterium abscessus ATCC 19977 assessed as bacterial growth inhibition incubated for 72 hrs by resazurin dye based broth microdilution method; assay type: functional, organism-based; summary of the method: as §1
Mycobacteroides chelonae = assay: Antimycobacterial activity against Mycobacteroides chelonae ATCC 35752 assessed as bacterial growth inhibition incubated for 72 hrs by resazurin dye based broth microdilution method; assay type: functional, organism-based; summary of the method: as §1

Structure (SMILES)	MIC [1] [µg/mL]	growth inhibition (GI) (Acinetobacter baumannii)	MIC (Staphylococcus aureus) [µg/mL]	growth inhibition (GI) (Pseudomonas aeruginosa)	growth inhibition (GI) (Escherichia coli)	growth inhibition (GI) [2]	growth inhibition (GI) (Klebsiella pneumoniae)	growth inhibition (GI) [3]	growth inhibition (GI) (Mycobacteroides chelonae)
COc1ccc(NC(=S)N2CCN(C(=O)CCN3C(=O)c4cccc5cccc(c45)C3=O)CC2)cc1	8 (≈ 15.9 µM)	inactive	> 64	inactive	inactive	inactive	inactive	inactive	inactive
O=C(CN1C(=O)c2cccc3cccc(c23)C1=O)NC1CCN(C(=S)Nc2ccc(Cl)cc2)CC1	> 64	inactive	> 64	inactive	inactive	inactive	inactive	inactive	inactive
O=C(CCN1C(=O)c2cccc3cccc(c23)C1=O)NC1CCN(C(=S)Nc2ccccc2)CC1	64 (≈ 132 µM)	inactive	> 64	inactive	inactive	inactive	inactive	inactive	inactive
O=C1c2cccc3cccc(c23)C(=O)N1CCN1CCN(C(=S)NC2CC2)CC1	> 64	inactive	> 64	inactive	inactive	inactive	inactive	inactive	inactive
COc1ccc(NC(=S)N2CCN(C(=O)CN3C(=O)c4cccc5cccc(c45)C3=O)CC2)cc1	64 (≈ 131 µM)	inactive	> 64	inactive	inactive	inactive	inactive	inactive	inactive
O=C(CCN1C(=O)c2cccc3cccc(c23)C1=O)N1CCN(C(=S)Nc2ccccc2)CC1	32 (≈ 67.7 µM)	inactive	> 64	inactive	inactive	inactive	inactive	inactive	inactive
O=C1c2cccc3cccc(c23)C(=O)N1CCN1CCN(C(=S)Nc2ccc(Cl)cc2)CC1	> 64	inactive	> 64	inactive	inactive	inactive	inactive	inactive	inactive
O=C1c2cccc3cccc(c23)C(=O)N1CCN1CCN(C(=S)NC23CC4CC(CC(C4)C2)C3)CC1	> 64	inactive	> 64	inactive	inactive	inactive	inactive	inactive	inactive
CCCCCCCNC(=S)N1CCN(CCN2C(=O)c3cccc4cccc(c34)C2=O)CC1	64 (≈ 137 µM)	inactive	> 64	inactive	inactive	inactive	inactive	inactive	inactive
O=C(CCN1C(=O)c2cccc3cccc(c23)C1=O)NC1CCN(C(=S)Nc2ccc(Cl)cc2)CC1	> 64	inactive	> 64	inactive	inactive	inactive	inactive	inactive	inactive
CC(C)NC(=S)N1CCN(CCN2C(=O)c3cccc4cccc(c34)C2=O)CC1	> 64	inactive	> 64	inactive	inactive	inactive	inactive	inactive	inactive
O=C1c2cccc3cccc(c23)C(=O)N1CCN1CCN(C(=S)Nc2cccc(Cl)c2)CC1	> 64	inactive	> 64	inactive	inactive	inactive	inactive	inactive	inactive
O=C(CN1C(=O)c2cccc3cccc(c23)C1=O)N1CCC(NC(=S)NC23CC4CC(CC(C4)C2)C3)CC1	32 (≈ 60.3 µM)	inactive	4 (≈ 7.54 µM)	inactive	inactive	inactive	inactive	inactive	inactive
Cc1ccc(NC(=S)N2CCN(CCN3C(=O)c4cccc5cccc(c45)C3=O)CC2)cc1	> 64	inactive	> 64	inactive	inactive	inactive	inactive	inactive	inactive
O=C(Nc1ccc(Cl)cc1)N1CCN(CCN2C(=O)c3cccc4cccc(c34)C2=O)CC1	8 (≈ 17.3 µM)	inactive	> 64	inactive	inactive	inactive	inactive	inactive	inactive
O=C(CN1C(=O)c2cccc3cccc(c23)C1=O)N1CCN(C(=S)Nc2cccc(Cl)c2)CC1	32 (≈ 64.9 µM)	inactive	> 64	inactive	inactive	inactive	inactive	inactive	inactive
